Screening results deposited in PubChem BioAssay by several laboratories.
Shown are actives, neighbours in structure and some others; about 2.5% of the full set was active somewhere.
PHOSPHO1 block – inhibitors of human PHOSPHO1 phosphatase; Q8TCT1; recombinant PHOSPHO1, absorbance phosphatase assay; inhibition, % at 13.3 µM; actives 1.1% (n = 290,000); in the data active = inhibition above about 60%
Tb hexokinase – blocks Trypanosoma brucei hexokinase 1 activity; recombinant TbHK1, G6PDH-coupled NADH A340; inhibition, % at 10 µM; actives 0.11% (n = 220,000);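 active = inhibition of 50% or more in the single-dose primary screen; inactive = inhibition below 50%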
HKDC1 inhibitor – blocks human hexokinase HKDC1 activity; inhibition, % at 20 µM; actives 0.16% (n = 340,000); Q2TB90; AID 493160; recombinant HKDC1, G6PDH/diaphorase resazurin coupled fluorescence;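 active = inhibition above about 35% when tested at 20 µM, limit read from the data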;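 note: plate controls were DMSO wells with enzyme for no effect and DMSO wells lacking enzyme for full effect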
Target sequence (Q2TB90 whole entry, looked up): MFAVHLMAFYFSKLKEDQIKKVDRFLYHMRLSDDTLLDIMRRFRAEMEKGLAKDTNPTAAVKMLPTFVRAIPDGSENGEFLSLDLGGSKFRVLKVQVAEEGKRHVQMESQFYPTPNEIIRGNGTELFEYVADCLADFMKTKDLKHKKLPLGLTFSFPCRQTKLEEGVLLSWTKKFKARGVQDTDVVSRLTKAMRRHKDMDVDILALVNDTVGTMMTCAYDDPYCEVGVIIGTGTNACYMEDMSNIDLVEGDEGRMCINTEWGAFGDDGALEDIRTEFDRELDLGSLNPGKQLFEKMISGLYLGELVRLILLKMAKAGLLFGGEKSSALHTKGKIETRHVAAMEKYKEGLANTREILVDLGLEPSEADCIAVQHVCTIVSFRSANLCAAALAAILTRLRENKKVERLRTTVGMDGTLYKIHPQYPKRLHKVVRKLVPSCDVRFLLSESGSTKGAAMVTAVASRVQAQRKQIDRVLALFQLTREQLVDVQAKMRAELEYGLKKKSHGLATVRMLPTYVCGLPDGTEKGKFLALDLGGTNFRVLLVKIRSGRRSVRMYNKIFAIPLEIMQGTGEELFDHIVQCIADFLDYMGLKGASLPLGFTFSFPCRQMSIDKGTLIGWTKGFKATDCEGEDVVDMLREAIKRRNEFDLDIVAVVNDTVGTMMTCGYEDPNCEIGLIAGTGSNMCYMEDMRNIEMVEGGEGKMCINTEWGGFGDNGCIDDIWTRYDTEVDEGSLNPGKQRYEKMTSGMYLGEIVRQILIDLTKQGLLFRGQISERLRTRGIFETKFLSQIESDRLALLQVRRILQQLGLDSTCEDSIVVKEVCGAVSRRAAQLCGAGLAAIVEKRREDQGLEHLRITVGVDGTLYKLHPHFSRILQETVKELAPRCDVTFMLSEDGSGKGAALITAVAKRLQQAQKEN
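test system = in-house recombinant HK5 (HKDC1) enzyme | amount = HKDC1 at 5 µg/mL | control set = DMSO-enzyme wells negative, buffer-substituted wells positive | compound = one dose of 20 µM, 1% DMSO | schedule = reaction time 90 min, room temperature, protected from light | technique = resorufin fluorescence at 613 nm | reagent = glucose with 1 mM ATP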
EP2 modulator – modulates human prostaglandin E2 receptor EP2 signaling; AID 940; actives 0.83% (n = 260,000); P43116; induction, % at 25 µM; EP2-expressing cells, cAMP HTRF FRET, PGE2 co-stimulation;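 active = compounds whose cAMP rise, as percent of the full-agonist control response, exceeds 60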;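 note: rat C6 glioma line stably carrying human EP2 under a CMV promoter; the protocol text gives 20 µM as final concentration; 100% = response of wells given 1 µM PGE2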
PGE2 EP2 inh – blocks the human prostaglandin E2 receptor EP2. AID 1422. C6 glioma cells expressing human EP2, cAMP TR-FRET; cells stimulated with saturating PGE2. P43116. actives 0.52% (n = 260,000). inhibition, % at 25 µM;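 active = percent inhibition above 40 after rounding to a whole number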;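 note: rat C6 glioma host cells with rolipram phosphodiesterase inhibitor present; the protocol text gives 20 µM as final concentration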
PfGluPho inh – PfG6PD (Plasmodium falciparum) enzyme inhibition; PfGluPho enzyme, NADPH resazurin-diaphorase fluorescence; inhibition, % at 20 µM; actives 0.78% (n = 350,000); AID 504690;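 active = inhibition reaching at least a set limit at 20 µM in the primary screen, cut at about 59% in these data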;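 note: 0% = DMSO wells with substrate and 100% = DMSO wells lacking glucose-6-phosphate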
The depositor's hits bear a star; x = no result shown; ! = not confirmed by another sample.

SMILES	PHOSPHO1 block	Tb hexokinase	HKDC1 inhibitor	EP2 modulator	PGE2 EP2 inh	PfGluPho inh
C=CCc1cccc2cc(C(=O)Nc3ccc(F)cc3)c(=O)oc12	-32	6	-7	13	9	-4
Cc1ccc(NC(=O)c2cc([N+](=O)[O-])ccc2N2CCOCC2)cc1C	-26	x	-2	x	x	32
C=CCc1cc(Cl)ccc1OCCOCCNC(C)CC (stereo not drawn)	28	2	7	-42	5	5
Cc1cccc2cc3c(nc12)SC(=NCC1CCCO1)N(Cc1ccco1)C3 (stereo not drawn)	74*	-4	8	49	12	49
CCn1c(SCc2ccc(C#N)cc2)nnc1-c1cccc(Cl)c1	36	4	-5	16	-2	-3
Cc1cccc(-n2cc(CN3CCN(Cc4nccn4C)CC3)c(-c3cccc(F)c3)n2)c1	61*	-15	-7	-13	5	-1
CCOC(=O)c1c(CSC(=N)N)n(-c2ccc(C)cc2)c2cc(Br)c(OC(C)=O)cc12	24	9	9	-43	127*	13
CCCCCN=C(N)N/N=C/c1c[nH]c2ccc(OC)cc12	x	x	5	15	136*!	-2
Clc1ccc(-c2cc(-c3ccccc3)on2)cc1	x	x	-7	x	x	-16
Cc1cc2c(=O)n(CC(=O)NCCCN3CC(C)CC(C)C3)cnc2s1 (stereo not drawn)	x	x	x	-31	3	x
C=CCNc1nc(-c2ccc(OC)cc2OC)cs1	61*	2	-5	-47	8	15
COc1ccc2c(C)cc3n[nH]c(=S)n3c2c1	67*	-7	19	-11	35	54
COc1ccc(CCc2nnc(CCC(=O)N(C)Cc3ccncc3C)o2)cc1	64*	-3	1	-4	4	-6
CN1CCN(S(=O)(=O)c2ccc(NC(=O)Nc3cccc(Cl)c3)cc2)CC1	-7	8	-6	-24	43*	-16
COC(c1ccccc1)c1nnc(CCC(=O)NC2C3CC4CC(C3)CC2C4)o1 (stereo not drawn)	60*	-3	-7	12	8	-8
CCCCCC(=O)Nc1nc(C)c(-c2csc(Nc3cc(Cl)ccc3OC)n2)s1	89*	-23	1	16	10	6
CC(=O)NC1CCNCC1	x	x	x	1	13	x
Cc1cc2[nH]c3c(c[n+](C)c4ccccc34)c2cc1C	-71	-10	-1	-60	19	55
CCc1cc2c(C)ccc(C)c2nc1SCC(=O)OC	x	x	x	87*	16	x
CS(=O)(=O)c1cncnc1C1CCCN(C(=O)Nc2ccc(F)cc2)C1 (stereo not drawn)	x	x	x	-5	x	x
Cc1nc(NS(=O)(=O)c2ccccc2)sc1C(=O)NNS(=O)(=O)c1ccccc1	-16	x	-3	x	x	-11
COc1cccc(-n2c(SCC(=O)N3CCCCCC3)nnc2-c2ccccn2)c1	x	x	x	8	10	x
CC(=O)N1CCN(c2cc(Cl)ccc2C)CC1	x	x	x	-9	5	x
O=C(c1ccc(F)cc1)N1CCCc2cc(C(O)CN3CCCC3)ccc21 (stereo not drawn)	x	x	x	-35	8	x
O=c1c(O)c(-c2ccccc2)oc2cc(O)cc(O)c12	x	x	-2	x	x	-30
SMILES	PHOSPHO1 block	Tb hexokinase	HKDC1 inhibitor	EP2 modulator	PGE2 EP2 inh	PfGluPho inh
CCOc1ccccc1NC(=O)C1CCN(c2ccc(S(=O)(=O)N3CCCC3)cc2)CC1	78*	6	3	9	7	-11
COc1ccc2c(c1OC)CN(C)CCc1cc3c(cc1C(O)C2)OCO3 (stereo not drawn)	6	-6	-3	6	20	-17
CCOC(=O)CN(C(=O)CSc1nnc(COc2ccc(OC)cc2)n1C)c1ccccc1	74*	-5	1	-21	11	-4
CC(C)(C)N(Cc1ccccc1)C(=O)c1ccc(Cl)cc1[N+](=O)[O-]	25	-2	-10	63*	1	10
Cc1sc2nc(SCc3ccc(C(=O)O)cc3)n(Cc3ccco3)c(=O)c2c1C	-98	-5	-2	82*	6	-28
CC(C)CNC(=S)NNC(=O)c1ccc(OC(F)F)cc1	94*	-1	12	2	4	9
O=C(Nc1ccc2c(c1)Cc1ccccc1-2)[C@@H]1[C@H](C(=O)O)[C@]2(Cl)C(Cl)=C(Cl)[C@@]1(Cl)C2(Cl)Cl	x	x	x	-26	42*	x
COc1ccc(C(=O)NC(=S)Nc2ccc(S(=O)(=O)Nc3nccs3)cc2)cc1	x	x	x	-121	49*	x
C=CCn1c(-c2cccc3ccccc23)n[nH]c1=S	95*	-2	-1	7	2	18
COc1ccccc1Nc1nc(-c2sc(NC(=O)C(C)(C)C)nc2C)cs1	67*	-6	-1	-5	3	15
CN(C)CC(C)(C)CNC(=O)C1CCN(S(=O)(=O)c2ccc3ccccc3c2)CC1	x	x	x	-15	12	x
O=C(CSc1nc2ccccc2[nH]1)NCCN1CCCCC1	65*	4	-10	26	6	-4
CN1C(=O)C2C3c4ccccc4C(c4ccccc43)[C@@H]2C1=O (stereo partly drawn)	42	x	-6	x	x	1
O=C(O)CCCc1ccc2ccccc2c1	x	x	x	14	11	x
Cc1ccc(NCc2nnc(SCC(N)=O)n2C)cc1Cl	x	x	x	-33	8	x
Cc1cn(C(=O)c2ccccc2)c(=S)n1-c1ccc(Br)cc1	2	-18	-3	65*	5	-11
O=C(O)c1cccc(N/N=C/C2=C(Cl)c3cc(Cl)ccc3SC2)c1	24	8	0	63*	9	-33
O=C1/C(=C\c2ccccc2)[C@@H](NC2CCCCC2)c2ccccc21	x	x	x	-2	58*	x
CCOc1ccc2[nH]c(=O)c(CN(Cc3nnnn3Cc3ccc(F)cc3)C3CCCCC3)cc2c1	x	x	x	-7	15	x
CCOC(=O)c1c(NC(=O)CN2C(=O)NC3(CCC(CC)CC3)C2=O)sc(C)c1-c1ccc(C)cc1 (stereo not drawn)	-20	-5	-10	24	3	-14
Cc1cc(C)nc(SCc2nnc(SCC(=O)O)n2-c2ccccc2)n1	41	1	-1	22	5	7
COc1nccnc1NS(=O)(=O)c1ccc(NC(=S)NC(=O)/C=C/c2ccc(C)cc2)cc1	x	x	x	-104	72*	x
CC1CCN(C(=O)Cn2nnc3ccccc3c2=O)CC1	x	x	x	-14	6	x
COc1ccc(-c2cc(C(F)(F)F)nc(SCCC(=O)N(C)Cc3cnn(C)c3)n2)cc1	x	x	x	-94	7	x
O=C(O)CCSCC(=O)c1ccc2c(c1)OCCO2	78*	6	1	7	7	-13
COc1ccc(NC(=O)/C(Cl)=C(/Cl)S(=O)Cc2ccccc2Cl)cn1 (stereo not drawn)	4	9	20	-81	52*	36
Cc1nc(-c2ccccc2)c(CC(=O)NC(c2ccccc2)c2cccnc2)s1 (stereo not drawn)	x	x	x	-13	11	x
